Results on six compounds are retold here after ChEMBL document CHEMBL1681701, “Huprines as a new family of dual acting trypanocidal-antiplasmodial agents” (Bioorg Med Chem, 2011).

The structures appear in SMILES notation. pIC50: −log10 of the molar value. Where a name gives a salt, the structure may show the parent alone.

Data set [1] deals with Trypanosoma brucei. Kind of data set: Antitrypanosomal activity against Trypanosoma brucei 427. The class given is functional, organism-based.
Data set [2] deals with Trypanosoma brucei. Kind of data set: Trypanocidal activity against bloodstream form of Trypanosoma brucei 427 after 48 hrs. Type of data set: functional, organism-based. The conditions noted are these: Trypanosoma brucei, 427, 48 h.
The next data set relates to L6. Kind of data set: Cytotoxicity against rat L6 cells after 6 days by Alamar blue assay. To be noted: L6, 144 h. Type of data set: cell-based. The procedure, abridged:
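Rat skeletal myoblast L6 cells seeded at 1 × 10^4 ml−1 in growth medium with a range of compound concentrations and held 6 days at 37 °C. Alamar Blue was then added and fluorescence read after a further 8 h. IC50 is the mean of triplicate experiments ± SEM.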
In general terms: The colour change of resazurin is a common sign of viable cells or microbes.

Data set [3] in a line: Selectivity index, ratio of IC50 for rat L6 cells to IC 50 for Trypanosoma brucei 427. The class given is toxicity, cell-based. To be noted: L6 cells versus Trypanosoma brucei 427, read-out: Selectivity Index.
The next data set relates to Plasmodium falciparum. Kind of data set: Antiplasmodial activity against chloroquine-resistant Plasmodium falciparum K1. The class given is functional, organism-based. The procedure, abridged:
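K1 parasites grown in human A+ erythrocytes in RPMI 1640 with A+ serum and D-glucose; predominantly early ring-stage cultures used. Twofold serial dilutions run in duplicate from DMSO stocks (final DMSO ≤0.5%), at 2.5% haematocrit and 1% parasitaemia. Incubation was 48 h at 37 °C under 93% N2/3% O2/4% CO2. Growth was read as lactate dehydrogenase activity (APAD/NBT, 550 nm), and IC50 was taken by linear regression.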

Data set [4] in a line: Selectivity index, ratio of IC50 for rat L6 cells to IC50 for chloroquine-resistant Plasmodium falciparum K1. To be noted: read-out: Selectivity Index. Type of data set: toxicity, cell-based.

The compound `CC(C)C1=CC2Cc3nc4ccccc4c(N)c3C(C1)C2` (centres undefined) showed a pIC50 with Trypanosoma brucei [1] of 6.52.
Same read-out and setting: next, `C=CCC1=CC2Cc3nc4ccccc4c(N)c3C(C1)C2` (centres undefined): 6.52.
With `Nc1c2c(nc3ccccc13)CC1C=C(c3ccccc3)CC2C1` (centres undefined), the pIC50 is 5.78 in the data set with Trypanosoma brucei [2], 5.45 in the data set with L6 and 5.15 in the data set on Plasmodium falciparum. It took 4700 nM to reach the 90% level in the data set with Trypanosoma brucei [2] (IC90). The selectivity ratio in data set [3] and in data set [4] was 2.1 throughout.
In the data set with Trypanosoma brucei [2], `CC1=CC2Cc3nc4cccc(F)c4c(N)c3C(C1)C2` (centres undefined) had a pIC50 of 5.43 and an IC90 of 15800 nM.
Regarding `CC1=CC2Cc3nc4cc(Cl)ccc4c(N)c3C(C1)C2` (centres undefined), in the data set with Trypanosoma brucei [1], the pIC50 is 6.52.
With `CCC1=C[C@@H]2Cc3nc4cc(Cl)ccc4c(N)c3[C@H](C1)C2` [HUPRINE X HYDROCHLORIDE], the results for the pIC50 in the data set on Trypanosoma brucei [1], in the data set on Trypanosoma brucei [2] and in the data set with L6 were 6.52, 6.08 and 4.90, respectively.

Broadly, the pIC50 is −log10 of the IC50, conventionally taken in molar units. As usually defined, the IC90 is the concentration needed for an effect of 90%. High values mean weaker potency, low ones greater potency.
